Data on 16 compounds can be found in ChEMBL document CHEMBL4680195, “Negative allosteric modulators of the GluN2B NMDA receptor with phenylethylamine structure embedded in ring-expanded and ring-contracted scaffolds” (Eur J Med Chem, 2020).

A short description of test [1]: Cytoprotective activity against glutamate/glycine-induced cell death in mouse L-M(TK-) cells assessed as increase in cell viability at 10 uM incubated for 30 mins followed by glutamate/glycine stimulation and measured after 6 hrs by LDH assay relative to control. Format: functional. The settings on record: time 6.5 hrs. The procedure, abridged:
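Mouse L(tk-) fibroblasts stably carrying dexamethasone-inducible GluN1a and GluN2B vectors (1:5). Wells blocked with DMEM containing 1% BSA, then given test compound, at least triplicate, 30 min at 37 °C. Glutamate/glycine solution then added, 6 h at 37 °C. LDH in supernatant read with diaphorase/lactate/NAD+/iodonitrotetrazolium mix, 45 min at 37 °C, absorbance 485 nm. Buffer gave total LDH; (S)-ketamine 4 × 10^-5 mol/L was positive control.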

The target in test [2] is T1, Sigma intracellular receptor 2 (Rattus norvegicus, UniProt Q5U3Y7).
T1 sequence (Q5U3Y7 whole entry): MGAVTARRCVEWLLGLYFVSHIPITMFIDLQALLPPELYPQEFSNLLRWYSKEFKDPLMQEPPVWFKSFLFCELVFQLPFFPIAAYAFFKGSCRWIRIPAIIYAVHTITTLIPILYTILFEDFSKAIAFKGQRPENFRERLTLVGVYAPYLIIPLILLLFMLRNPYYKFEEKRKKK
Put plainly: Displacement of [3H]DTG from sigma 2 receptor in rat liver membranes incubated for 120 mins by scintillation counting method. Format: cell membranes, Membrane. (Loss of bound radioactivity is the signal in a displacement assay; it reports binding, not function.)

Test [3] concerns the target Glutamate receptor ionotropic, NMDA 2B (Homo sapiens, UniProt Q05586+Q13224). Put plainly: Displacement of [3H]ifenprodil from human GluN2B expressed in mouse L(tk-) cell membranes co-expressing GluN1a incubated for 2 hrs by scintillation counting method. Details: species or system L-M(TK-), Cell membrane.
For test [4], the target named is Sigma non-opioid intracellular receptor 1 (Cavia porcellus, UniProt Q60492). Put plainly: Displacement of [3H]-(+)-pentazocine from Sigma1 receptor in guinea pig cortex membranes incubated for 120 mins by scintillation counting method. Format: cell membranes, Membrane.
Sigma non-opioid intracellular receptor 1, sequence (Q60492 whole entry): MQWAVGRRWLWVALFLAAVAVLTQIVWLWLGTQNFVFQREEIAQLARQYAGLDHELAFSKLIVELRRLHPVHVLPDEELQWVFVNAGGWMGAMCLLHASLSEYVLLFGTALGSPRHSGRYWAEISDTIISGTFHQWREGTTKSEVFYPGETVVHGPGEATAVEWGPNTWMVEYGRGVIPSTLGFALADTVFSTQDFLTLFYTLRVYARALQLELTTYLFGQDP
Test [5] has as its target Sigma intracellular receptor 2 (Homo sapiens, UniProt Q5BJF2). Briefly: Binding affinity to Sigma 2 receptor (unknown origin).
Test [6] can be described thus: Cytoprotective activity against glutamate/glycine-induced cell death in mouse L-M(TK-) cells assessed as increase in cell viability incubated for 30 mins followed by glutamate/glycine stimulation and measured after 6 hrs by LDH assay. Format: functional, cell-based. Summed up: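 Mouse L(tk-) fibroblasts stably carrying dexamethasone-inducible GluN1a and GluN2B vectors (1:5 ratio). Cells preincubated with test compound in DMEM, at least in triplicate, 30 min at 37 °C. Then glutamate/glycine (each 20 µM, stock added) added and incubated 6 h at 37 °C. LDH released into the supernatant read at 485 nm after 45 min at 37 °C. Buffer in place of ligand gave total LDH. (S)-ketamine 4 × 10⁻⁵ mol/L was the positive control.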

Test [7] has as its target Glutamate receptor ionotropic, NMDA 2B (Rattus norvegicus) (UniProt Q00960). Briefly: Negative allosteric inhibition of rat GluN2B expressed in Oocytes co-expressing GluN1a at 10 uM at -70 mV holding potential by two electrode voltage-clamp assay relative to control. The settings on record: filed as negative allosteric modulator. Background: Two-electrode voltage clamp holds a large cell at a set potential and records current.

The target is the same in test [8]. Briefly: Negative allosteric inhibition of rat GluN2B expressed in Oocytes co-expressing GluN1a at 1 uM at -70 mV holding potential by two electrode voltage-clamp assay relative to control. As to conditions: filed as negative allosteric modulator.

Bounds are passed on as bounds.

Glutamate receptor ionotropic, NMDA 2B, sequence (Q13224 whole entry, one chain of several): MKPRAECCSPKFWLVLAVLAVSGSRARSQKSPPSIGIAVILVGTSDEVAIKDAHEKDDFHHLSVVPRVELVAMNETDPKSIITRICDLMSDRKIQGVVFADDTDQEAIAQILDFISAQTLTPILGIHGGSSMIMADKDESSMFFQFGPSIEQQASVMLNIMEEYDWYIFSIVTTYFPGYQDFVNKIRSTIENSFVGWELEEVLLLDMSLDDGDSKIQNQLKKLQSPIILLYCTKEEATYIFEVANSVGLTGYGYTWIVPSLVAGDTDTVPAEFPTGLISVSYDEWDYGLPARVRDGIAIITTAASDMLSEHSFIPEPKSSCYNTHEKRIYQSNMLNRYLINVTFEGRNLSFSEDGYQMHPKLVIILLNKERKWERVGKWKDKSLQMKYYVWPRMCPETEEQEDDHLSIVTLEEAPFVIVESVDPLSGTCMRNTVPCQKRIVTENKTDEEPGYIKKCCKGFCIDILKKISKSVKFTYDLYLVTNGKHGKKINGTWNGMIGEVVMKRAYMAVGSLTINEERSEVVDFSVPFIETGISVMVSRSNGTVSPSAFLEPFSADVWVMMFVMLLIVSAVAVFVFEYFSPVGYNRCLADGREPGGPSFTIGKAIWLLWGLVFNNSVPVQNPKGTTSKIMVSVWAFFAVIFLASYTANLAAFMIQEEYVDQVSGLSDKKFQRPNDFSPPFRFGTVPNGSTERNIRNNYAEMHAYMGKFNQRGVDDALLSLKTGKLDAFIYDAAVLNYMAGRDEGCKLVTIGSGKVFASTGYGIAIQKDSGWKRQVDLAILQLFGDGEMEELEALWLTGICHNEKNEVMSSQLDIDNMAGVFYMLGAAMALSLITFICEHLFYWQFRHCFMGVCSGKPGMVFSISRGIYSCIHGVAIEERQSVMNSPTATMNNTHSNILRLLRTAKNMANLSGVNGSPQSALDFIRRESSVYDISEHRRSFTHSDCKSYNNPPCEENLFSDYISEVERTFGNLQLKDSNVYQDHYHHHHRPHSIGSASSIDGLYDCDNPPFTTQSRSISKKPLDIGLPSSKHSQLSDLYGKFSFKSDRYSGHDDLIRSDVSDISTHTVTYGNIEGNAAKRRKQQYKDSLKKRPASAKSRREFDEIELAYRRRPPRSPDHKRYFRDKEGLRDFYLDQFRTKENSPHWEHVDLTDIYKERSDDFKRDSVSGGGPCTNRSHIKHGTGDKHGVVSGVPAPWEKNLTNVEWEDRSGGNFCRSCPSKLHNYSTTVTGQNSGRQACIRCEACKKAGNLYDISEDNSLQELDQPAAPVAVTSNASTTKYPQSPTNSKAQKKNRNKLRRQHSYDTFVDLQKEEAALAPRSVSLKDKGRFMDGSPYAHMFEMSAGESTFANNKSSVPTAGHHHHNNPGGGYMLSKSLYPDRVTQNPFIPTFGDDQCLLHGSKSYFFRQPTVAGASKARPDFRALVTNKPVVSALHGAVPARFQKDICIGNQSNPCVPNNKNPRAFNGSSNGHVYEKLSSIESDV
Glutamate receptor ionotropic, NMDA 2B (Rattus norvegicus), sequence (Q00960 whole entry, looked up): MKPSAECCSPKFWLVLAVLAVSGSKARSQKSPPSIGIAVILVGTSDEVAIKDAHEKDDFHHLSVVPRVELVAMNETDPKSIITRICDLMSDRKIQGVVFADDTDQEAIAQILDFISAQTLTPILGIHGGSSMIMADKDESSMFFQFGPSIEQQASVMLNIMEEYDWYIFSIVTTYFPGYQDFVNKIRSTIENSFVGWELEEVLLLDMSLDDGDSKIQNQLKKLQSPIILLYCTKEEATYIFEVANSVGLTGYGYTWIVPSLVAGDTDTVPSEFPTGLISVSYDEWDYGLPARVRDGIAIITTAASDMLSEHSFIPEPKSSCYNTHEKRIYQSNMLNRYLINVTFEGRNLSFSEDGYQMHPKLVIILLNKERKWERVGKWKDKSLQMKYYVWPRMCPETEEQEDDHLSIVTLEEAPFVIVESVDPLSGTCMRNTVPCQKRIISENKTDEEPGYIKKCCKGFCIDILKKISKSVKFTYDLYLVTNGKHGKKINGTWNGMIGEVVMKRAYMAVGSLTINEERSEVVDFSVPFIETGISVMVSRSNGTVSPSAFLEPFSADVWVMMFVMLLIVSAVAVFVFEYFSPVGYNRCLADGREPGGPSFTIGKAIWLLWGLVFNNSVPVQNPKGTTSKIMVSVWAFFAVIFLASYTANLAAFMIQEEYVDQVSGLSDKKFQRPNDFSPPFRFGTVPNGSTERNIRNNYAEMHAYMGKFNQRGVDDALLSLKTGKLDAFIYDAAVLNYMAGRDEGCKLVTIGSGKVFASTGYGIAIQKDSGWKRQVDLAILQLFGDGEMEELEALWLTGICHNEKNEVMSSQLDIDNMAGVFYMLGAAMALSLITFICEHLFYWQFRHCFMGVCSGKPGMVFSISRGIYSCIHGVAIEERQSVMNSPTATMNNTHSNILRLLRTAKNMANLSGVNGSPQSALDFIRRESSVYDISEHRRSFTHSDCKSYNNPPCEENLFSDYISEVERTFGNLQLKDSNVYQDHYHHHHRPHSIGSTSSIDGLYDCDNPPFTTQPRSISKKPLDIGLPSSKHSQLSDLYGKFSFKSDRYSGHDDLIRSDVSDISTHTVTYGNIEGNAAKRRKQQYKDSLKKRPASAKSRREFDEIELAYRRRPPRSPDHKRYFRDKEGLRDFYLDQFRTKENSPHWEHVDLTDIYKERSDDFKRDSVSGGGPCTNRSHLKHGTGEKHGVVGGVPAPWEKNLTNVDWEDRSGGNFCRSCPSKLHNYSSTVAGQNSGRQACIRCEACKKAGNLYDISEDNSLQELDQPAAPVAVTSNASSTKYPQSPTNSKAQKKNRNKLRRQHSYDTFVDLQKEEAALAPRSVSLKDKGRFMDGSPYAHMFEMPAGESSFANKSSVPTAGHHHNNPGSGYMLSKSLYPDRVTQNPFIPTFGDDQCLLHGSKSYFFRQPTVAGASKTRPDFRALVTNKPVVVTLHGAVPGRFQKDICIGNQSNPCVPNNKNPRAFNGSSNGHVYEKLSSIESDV
Sigma intracellular receptor 2 (Homo sapiens, UniProt Q5BJF2), sequence (Q5BJF2 whole entry): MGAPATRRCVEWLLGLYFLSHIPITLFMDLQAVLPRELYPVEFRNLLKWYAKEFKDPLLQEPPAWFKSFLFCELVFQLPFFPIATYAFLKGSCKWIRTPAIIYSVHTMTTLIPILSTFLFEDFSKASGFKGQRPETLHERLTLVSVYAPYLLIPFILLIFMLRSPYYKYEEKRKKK

`c1ccc(CCCNC2CCc3ccccc3CC2)cc1`: the Activity in test [1] is on record as 29%.

Take `c1ccc(CCCCNC2CCc3ccccc3C2)cc1` (centres undefined): the Ki (usually a dissociation constant, usually derived from enzyme kinetics or from competition with a known ligand) in test [2] is 50 nM; in test [3], 266 nM; in test [4], 46 nM.

As for `c1ccc(CCNC2CCc3ccccc3C2)cc1` (centres undefined), the Ki turned out to be 70 nM in test [2], 237 nM in test [3] and 51 nM in test [4].

For the compound `c1ccc(CCCNC2Cc3ccccc3C2)cc1`, the Ki in test [2] came out at 38 nM; in test [3], 117 nM; in test [4], 58 nM. In addition, the Activity in test [1] is given as 31%.

With `Oc1ccc2c(c1)CCN(CCCCc1ccccc1)CC2O` (centres undefined), the Ki in test [5] was > 10000 nM.

Turning to `c1ccc(CCNC2Cc3ccccc3C2)cc1`, the Ki in test [2] is 694 nM; in test [3], 455 nM; in test [4] it was 168 nM.

Regarding `c1ccc(CCCCN2CCCc3ccccc3CC2)cc1`, the Ki came to 50 nM in test [2], 32 nM in test [3] and 22 nM in test [4]. Also, in test [6], the IC50 (as a rule, the point on the concentration scale where inhibition reaches its midpoint) stood at 890 nM. For the same compound, the inhibition (in general, the percentage by which the read-out fell short of the control) in test [7] amounted to 60%; in test [8] it was 8%.

With `c1ccc(C2CCN(C3Cc4ccccc4C3)CC2)cc1`, the values for the Ki in test [2], in test [3] and in test [4] were 25 nM, 4.5 nM and 44 nM, respectively.

Turning to `CC(C(O)c1ccc(O)cc1)N1CCC(Cc2ccccc2)CC1` (centres undefined) [IFENPRODIL], the IC50 in test [6] was determined as 590 nM.

As to `c1ccc(CNC2CCc3ccccc3C2)cc1` (centres undefined), the Ki in test [2] was 65 nM; in test [3], 4000 nM; in test [4] it was 285 nM.

As for `c1ccc(CC2CCN(C3Cc4ccccc4C3)CC2)cc1`, the values for the Ki in test [2], in test [3] and in test [4] were 28 nM, 3.2 nM and 51 nM, respectively. The Activity in test [1] is reported as 7%.

Take `c1ccc(C2CCN(C3CCc4ccccc4C3)CC2)cc1` (centres undefined): the values for the Ki in test [2], in test [3] and in test [4] were 2.9 nM, 8.4 nM and 1.9 nM, respectively.

For `c1ccc(CCCN2CCCc3ccccc3CC2)cc1`, the Ki came out at 178 nM in test [2], 36 nM in test [3] and 17 nM in test [4]. The IC50 in test [6] was found to be 7800 nM.

On to `c1ccc(CCCCNC2Cc3ccccc3C2)cc1`, for which the inhibitory constant (Ki) in test [2] is 150 nM; in test [3] it was 66 nM; in test [4], 31 nM.

As to `c1ccc(CCCNC2CCc3ccccc3C2)cc1` (centres undefined), the Ki amounted to 29 nM in test [2], 163 nM in test [3] and 59 nM in test [4]. For the same compound, the Activity in test [1] stood at 30%.

As to `c1ccc(CC2CCN(C3CCc4ccccc4C3)CC2)cc1` (centres undefined), the Ki in test [2] was found to be 2.1 nM; in test [3], 8 nM; in test [4], 6 nM.
